# Source: PubChem BioAssay (several laboratories)
# T cell modulator = modulates CD8 T cell binding to vesicles; 2C CD8+ T cell-vesicle binding, flow cytometry; stronger effect = lower value; response (vesicle binding), % at 7 µM; 330,000 tested, 0.068% active; AID 2052;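 active = response, share of CD8 T cells binding vesicles, and their 90th percentile fluorescence all below set limits, cut at about 80% in these data, passing the limit was not always enough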;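 note: values below 100% mean blocked vesicle binding to the CD8+ T cells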
#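 Read-out – percent CD8+ FL2 mean versus row control · System – murine 2C transgenic CD8+ T lymphocytes · Times – 1.5 h cell–vesicle binding at 37 °C, then 20 min icy labelling · Control set – naked vesicles low, QL9 vesicles with vehicle high · Detection – cytometric PE anti-B7-1 and Alexa647 anti-CD8 signals after 1% paraformaldehyde fixation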
# GAA850 FXN act = frataxin GAA850 promoter activation; HEK293 lucGAA850 FXN promoter luciferase reporter, 24 h; percent of 10 µM SAHA response; activation, % at 6 µM; 360,000 tested, 0.56% active; AID 540364;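 active = activation above the average of all compounds screened plus 3 SD, cutoff fixed separately per campaign, cut at about 7.5% in these data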
# NR2E3 ag-1 = activates human NR2E3 receptor; Q9Y5X4; AID 602229; inhibition of corepressor binding, % at 3.98 µM; 360,000 tested, 0.35% active; CHO-S Gal4-NCOR/VP16-NR2E3 two-hybrid, luciferase;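 active = inhibition above the mean of all tested compounds plus 3 SD, cut at about 70% in these data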;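 note: higher means lower luciferase signal from less NR2E3 corepressor binding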
# Target sequence (Q9Y5X4 whole entry, looked up, the tested form may be a part): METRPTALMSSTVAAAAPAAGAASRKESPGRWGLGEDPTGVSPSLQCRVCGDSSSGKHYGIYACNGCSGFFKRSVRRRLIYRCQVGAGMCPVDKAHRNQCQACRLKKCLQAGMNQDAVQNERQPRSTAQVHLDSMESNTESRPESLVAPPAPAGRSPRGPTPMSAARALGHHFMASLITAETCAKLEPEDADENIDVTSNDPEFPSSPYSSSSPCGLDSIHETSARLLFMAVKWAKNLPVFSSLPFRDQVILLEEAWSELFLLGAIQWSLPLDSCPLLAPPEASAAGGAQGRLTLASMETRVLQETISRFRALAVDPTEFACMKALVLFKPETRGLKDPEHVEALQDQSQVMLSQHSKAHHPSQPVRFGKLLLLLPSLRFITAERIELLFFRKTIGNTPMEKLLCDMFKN
# NR2E3 ag-2 = activates human photoreceptor nuclear receptor NR2E3. GST-NR2E3/biotin-RetCOR TR-FRET, 1536-well. Q9Y5X4. inhibition of corepressor binding, % at 4.78 µM. 320,000 tested, 0.12% active;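 active = percent inhibition above the cutoff of mean plus 3 SD of all tested compounds, set per screening campaign, cut at about 20% in these data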
#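 Assay system: NR2E3–RetCOR corepressor complex. Quantity: 1.35 nM GST-NR2E3. Buffer or medium: pH 7.5 Tris-based buffer. Reagent: biotinylated RetCOR corepressor at 7 nM final. Schedule: 5 h at 4 °C. Detection: TR-FRET, emission read at 617 and 671 nm. Replicates: one well per compound, singlicate testing.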
# Myeloid diff 2 = compounds promoting myeloid differentiation | 360,000 tested, 1% active | ER-HoxA9 myeloid progenitors, lysozyme-GFP differentiation, flow cytometry | calls only at 10 µM | AID 624256;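 active = normalized GFP-positive differentiation at or above the plate's own cutoff, the solvent-only control mean plus 3 SD; inconclusive = no clear call, values can overlap the other calls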;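 note: cells exposed to compound for four days before flow analysis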
# GAA30 counter = activates GAA30 frataxin promoter, counter-screen for GAA850 activators; shares compounds with GAA850 FXN act; HEK293 lucGAA30 FXN promoter luciferase, 24 h; DMSO = 0%, 5 µM ipriflavone = 100%; activation, % at 6 µM; 1,900 tested, 66% active; AID 588350;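 active = mean activation above the mean of solvent-only control wells plus 3 SD, cut at about 22% in these data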;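 note: counterscreen of GAA850 promoter hits where activity marks nonselective or luminescence artifacts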
# FXN GAA850 conf = confirmation of GAA850 frataxin (FXN) promoter activators. shares compounds with GAA850 FXN act. HEK293 lucGAA850 FXN promoter luciferase reporter, 24 h; 100% = activation by SAHA. activation, % at 6 µM. 1,900 tested, 86% active;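 active = mean activation above a set limit taken from the primary screen, cut at about 8% in these data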
# Hits are given with their value; – = inactive; ? = inconclusive; · = no result given; + = active, no number; ! = a repeat was not active. Compounds with a hit are over-represented: about 2% of the library has one in this group of screens.
SMILES,T cell modulator,GAA850 FXN act,NR2E3 ag-1,NR2E3 ag-2,Myeloid diff 2,GAA30 counter,FXN GAA850 conf
COCOCCn1cc(CN2CCS(=O)(=O)N(Cc3ccc(-c4ccncc4)cc3)C(C(C)C)C2=O)nn1 (stereo not given),·,–,–,·,–,·,·
CCOC(=O)c1cc(-c2ccccc2)sc1NC(=O)C(C)(C)C,–,–,–,–,–,·,·
CCN(C[C@H]1N[C@@](CC)(C(=O)OC)[C@H]2C(=O)N(Cc3ccccc3)C(=O)[C@@H]12)C(=O)COc1ccccc1,–,8.0,–,·,–,28,14
Cc1cccc(C)c1NC(=O)c1nc(S(=O)(=O)Cc2ccccc2)ncc1Cl,–,8.2,–,–,–,–,20
CCc1nc2ccc(C(=O)Nc3ccc(OC)c(OC)c3)cn2c1N(CC)Cc1ccc(OC)c(OC)c1,·,–,–,·,–,·,·
COC(=O)[C@@]1(C)[C@H]2C(=O)N(Cc3ccccc3)C(=O)[C@H]2[C@H]2CN=C(SCc3ccc(Cl)cc3)N21,·,15,–,·,–,30,11
CC(=O)Nc1sc(N/N=C/c2ccc(C)cc2)nc1-c1ccc(C)cc1,–,–,–,–,–,·,·
Cc1nn2c(N)c(C#N)cnc2c1-c1ccccc1,–,9.0,–,–,–,38,20
COc1cc(C#Cc2ccc3cc(CCO)oc(=O)c3c2)cc(OC)c1,–,7.8,–,·,–,106,38
COc1ccc(C)cc1S(=O)(=O)N1CCCC(C(=O)N2CCN(c3ccccc3F)CC2)C1 (stereo not given),–,–,–,–,·,·,·
O=C(CCC(=O)N1CCSc2ccccc21)NCCc1ccccc1,–,–,–,–,–,·,·
CCOC(=O)C(=CNc1ccc(N2CCCCC2)c(S(=O)(=O)Nc2ccccc2OC)c1)C(=O)OCC,·,–,–,·,–,·,·
C=CCCC(=O)N1C[C@H]2CON(C)[C@H]2C[C@H]1c1cccc(Oc2ccccc2)c1,·,–,–,·,–,·,·
O=C(NCCC1=CCCCC1)c1ccc(Cl)c(S(=O)(=O)N2CCOCC2)c1,–,–,–,–,–,·,·
NC(=O)c1ccc[n+]([C@H]2O[C@@H](COP(=O)([O-])OP(=O)(O)OC[C@H]3O[C@@H](n4cnc5c(N)ncnc54)[C@H](O)[C@@H]3O)[C@H](O)[C@@H]2O)c1,–,–,–,–,–,·,·
COc1cc(/C=C2\SC(N)=NC2=O)cc(OC)c1,–,–,–,·,–,·,·
CCOC(=O)[C@@H](C)N(Cc1ccc(OC)cc1)S(=O)(=O)N(Cc1ccccc1)[C@H](C(=O)OC)C(C)C,–,10.7,–,–,–,–,21.3
CN(C)c1ccc(Cc2cc3c(O)ccc(O)c3cc(Cc3ccc(N(C)C)cc3)c2=O)cc1,·,14,–,·,–,–,23
O=C(N/N=C/C(Br)=C/c1ccccc1)c1cc(-c2ccco2)[nH]n1,–,8.3,–,–,+,–,13
C=C[C@@]1(C)CC(=O)[C@]2(O)[C@@]3(C)[C@@H](O)CCC(C)(C)[C@@H]3[C@H](O)[C@H](OC(C)=O)[C@@]2(C)O1,–,16,–,–,–,–,15
COc1ccc(N2Cc3ccc(OC)c(OC)c3C2=O)cc1,–,8.5,–,–,–,100,28
C=CCOC(=O)C1=C(C)NC(SCC(=O)Nc2nccs2)=C(C#N)C1c1ccc(Cl)cc1 (stereo not given),–,9.6,–,–,–,–,8.9
CC(=O)Nc1nc(C)c(-c2csc(Nc3cccc([N+](=O)[O-])c3)n2)s1,–,–,–,–,·,·,·
Nc1ccc(Nc2nc(-c3cc4ccccc4oc3=O)cs2)cc1,–,9.0,–,–,–,74,32
O=C(Nc1ccccc1)N1CCCC(c2nc(-c3ccc(F)cc3)no2)C1 (stereo not given),–,–,–,–,–,·,·
SMILES,T cell modulator,GAA850 FXN act,NR2E3 ag-1,NR2E3 ag-2,Myeloid diff 2,GAA30 counter,FXN GAA850 conf
Cc1ccc(C(C)C)c(OCC(=O)c2c(O)c3ccccc3oc2=O)c1,–,–,–,–,–,·,·
CCS(=O)(=O)N1Cc2ccccc2CC1C(=O)Nc1nc(C)cs1 (stereo not given),–,7.9,–,–,–,79,33
NC(=O)CSc1nnc(-c2cccs2)n1Cc1ccco1,–,–,–,–,–,·,·
CS(=O)(=O)c1ncc(Cl)c(C(=O)Nc2ccc(OC(F)F)cc2)n1,–,68,–,–,?,–,–
CN(C)c1ccc(C#Cc2ccc3cc(CCO)oc(=O)c3c2)cc1,–,–,–,–,–,·,·
Nc1nc(=S)c2ncn(C3CCCC3)c2[nH]1,–,–,–,·,–,·,·
C[n+]1c2cc(N)ccc2cc2ccc(N)cc21,·,20,–,·,?,–,138
COc1ccc2nc(SC(C(=O)c3ccccc3)c3ccccc3)nc(C)c2c1 (stereo not given),–,11.2,–,–,–,–,19.2
COc1ccc(/C=C/C(=O)Nc2ccc(-n3nncc3-c3ccc(OC)c(OC)c3)cc2)cc1OC,–,8.9,–,–,–,23,17
COC(=O)[C@@]1(C)[C@H]2C(=O)N(Cc3ccccc3)C(=O)[C@H]2[C@H]2CN=C(SCc3ccc(C#N)cc3)N21,·,13,–,·,–,22,12
COc1cc(/C=C(\C#N)c2nc3ccccc3[nH]2)ccc1OC(=O)c1ccco1,–,7.8,–,–,–,119,35
COc1cc(C)ccc1OCc1cc(C(=O)N2CCC(c3ccc(F)cc3)C2)no1 (stereo not given),–,8.9,–,–,–,117,35
CN(C(=O)c1cccc(S(=O)(=O)N2CCCC2)c1)C1CCCCC1,–,–,–,–,–,·,·
CCOC(=O)CN1C(=O)S/C(=C/C=C/c2ccc(N(C)C)cc2)C1=O,–,8.0,–,–,–,78,34
CSc1ccc(/C=c2\s/c(=C\C(=O)C(C)(C)C)n(CC(=O)NCCC3=CCCCC3)c2=O)cc1,–,–,–,–,–,·,·
CCn1c(C)nc2cc(C(=O)N/N=C/c3ccccc3C)ccc21,–,13,–,–,–,93,36
CC(=O)NC(c1ccc(F)c(F)c1)c1nc(-c2cc3ccccc3o2)cs1 (stereo not given),·,–,–,·,–,·,·
COc1ccc(Cn2nnc3c(=O)[nH]c(C(=O)NCCc4ccc(F)cc4)nc32)cc1OC,–,19.7,–,–,–,–,9.0
Cc1ccc(NC2CCCN(C(=O)CSc3ccncc3)C2)cc1C (stereo not given),–,–,–,·,–,·,·
N#Cc1c(-c2ccncc2)c2c([nH]c1=S)CCCC2,–,–,–,–,–,·,·
CC(C)NC(=O)C1(C)CN(S(C)(=O)=O)CC(=O)N1Cc1cccc(C(F)(F)F)c1 (stereo not given),·,·,·,·,–,·,·
CCOC(=O)c1c(C)nc2c3ccccc3ccn12,–,8.1,–,–,–,118,44
CCOc1ccc(OCc2ccc(C(=O)N/N=C(\C)c3ccccn3)cc2)cc1,–,–,–,–,?,·,·
CC1=NNC(=O)C1CCC(=O)N/N=C/C(Br)=C/c1ccccc1 (stereo not given),–,12,–,–,?,24,–
COc1ccnc(Oc2ccc3ccccc3c2)c1C#N,–,8.2,–,–,·,82,25
COC(=O)C1CCN(C(=O)CN2C(=O)NC3(CCC(C)CC3)C2=O)CC1 (stereo not given),–,–,–,·,–,·,·
